Laboratory results taken from ChEMBL document CHEMBL4823246, “Fragment-like Chloroquinolineamines Activate the Orphan Nuclear Receptor Nurr1 and Elucidate Activation Mechanisms” (J Med Chem, 2021).
Activity calls are given as the source filed them. The calls are words filed in the database; no cut-off is given here.

Columns and labels:
Type in all cases: cell-based
[1] = molecular target: T1, Nuclear receptor subfamily 4 group A member 2 (Homo sapiens, UniProt P43354); assay: Agonist activity at Gal4-fused human Nurr1 LBD expressed in HEK293T cells co-expressing firefly luciferase assessed as luciferase activity at 100 uM incubated for 12 to 14 hrs by hybrid reporter gene assay; settings: time 12-14 hrs
T1 sequence (P43354 whole entry, the tested form may be a part): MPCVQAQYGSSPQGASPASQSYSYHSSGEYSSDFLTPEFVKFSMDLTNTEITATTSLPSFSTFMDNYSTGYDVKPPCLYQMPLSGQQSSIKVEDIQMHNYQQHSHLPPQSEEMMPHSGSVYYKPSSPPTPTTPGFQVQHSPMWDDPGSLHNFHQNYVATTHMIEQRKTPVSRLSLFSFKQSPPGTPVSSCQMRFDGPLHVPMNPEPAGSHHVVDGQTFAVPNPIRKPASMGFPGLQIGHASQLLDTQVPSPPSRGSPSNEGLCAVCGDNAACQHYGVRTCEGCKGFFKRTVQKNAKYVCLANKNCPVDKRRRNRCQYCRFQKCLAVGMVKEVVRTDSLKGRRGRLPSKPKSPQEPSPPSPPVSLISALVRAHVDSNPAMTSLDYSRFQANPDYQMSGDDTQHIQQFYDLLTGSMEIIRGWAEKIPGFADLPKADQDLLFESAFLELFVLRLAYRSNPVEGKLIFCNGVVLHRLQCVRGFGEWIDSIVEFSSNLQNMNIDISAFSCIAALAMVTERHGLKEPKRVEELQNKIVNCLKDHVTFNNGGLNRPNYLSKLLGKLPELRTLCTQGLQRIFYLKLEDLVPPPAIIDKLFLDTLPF
In short: (§1)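 HEK293T cells, seeded 3 × 10⁴/well the day before, were transiently transfected with a Gal4–human Nurr1 LBD hybrid receptor, a Gal4-responsive firefly luciferase reporter (pFR-Luc) and SV40-renilla luciferase. Five hours later cells received compound in Opti-MEM with 0.1% DMSO for 12−14 h, then a dual-luciferase read-out. Firefly/renilla ×1000 gave RLU; fold activation was taken vs DMSO. Duplicates, ≥3 independent runs; EC50/IC50 are mean SD.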

[2] = molecular target: T1, Nuclear receptor subfamily 4 group A member 2; assay: Agonist activity at Gal4-fused human Nurr1 LBD expressed in HEK293T cells co-expressing firefly luciferase assessed as luciferase activity incubated for 12 to 14 hrs by hybrid reporter gene assay
[3] = molecular target: T1, Nuclear receptor subfamily 4 group A member 2; assay: Agonist activity at Gal4-fused human Nurr1 LBD expressed in HEK293T cells co-expressing firefly luciferase assessed as luciferase activity at 30 uM incubated for 12 to 14 hrs by hybrid reporter gene assay; settings: time 12-14 hrs; in short: as §1
[4] = molecular target: T1, Nuclear receptor subfamily 4 group A member 2; assay: Agonist activity at Gal4-fused human Nurr1 LBD expressed in HEK293T cells co-expressing firefly luciferase assessed as luciferase activity at 200 uM incubated for 12 to 14 hrs by hybrid reporter gene assay; settings: time 12-14 hrs; in short: as §1
[5] = molecular target: T1, Nuclear receptor subfamily 4 group A member 2; assay: Agonist activity at Gal4-fused human Nurr1 LBD expressed in HEK293T cells co-expressing firefly luciferase assessed as luciferase activity at 300 uM incubated for 12 to 14 hrs by hybrid reporter gene assay; settings: time 12-14 hrs; in short: as §1
[6] = molecular target: T1, Nuclear receptor subfamily 4 group A member 2; assay: Agonist activity at Gal4-fused human Nurr1 LBD expressed in HEK293T cells co-expressing firefly luciferase assessed as luciferase activity at 10 uM incubated for 12 to 14 hrs by hybrid reporter gene assay; settings: time 12-14 hrs; in short: as §1
[7] = molecular target: T1, Nuclear receptor subfamily 4 group A member 2; assay: Inverse agonist activity at Gal4-fused human Nurr1 LBD expressed in HEK293T cells co-expressing firefly luciferase assessed as luciferase activity incubated for 12 to 14 hrs by hybrid reporter gene assay; in short: as §1
[8] = molecular target: T2, Retinoic acid receptor RXR-alpha (Homo sapiens) (UniProt P19793); assay: Agonist activity at full length human RxRalpha heterodimer response element DR5 expressed in HEK293T cells co-expressing firefly luciferase assessed as firefly luciferase activity up to 100 uM incubated for 12 to 14 hrs by hybrid reporter gene assay; settings: filed as agonist, dose microM <=100, time 12-14 hrs
T2 sequence (whole entry): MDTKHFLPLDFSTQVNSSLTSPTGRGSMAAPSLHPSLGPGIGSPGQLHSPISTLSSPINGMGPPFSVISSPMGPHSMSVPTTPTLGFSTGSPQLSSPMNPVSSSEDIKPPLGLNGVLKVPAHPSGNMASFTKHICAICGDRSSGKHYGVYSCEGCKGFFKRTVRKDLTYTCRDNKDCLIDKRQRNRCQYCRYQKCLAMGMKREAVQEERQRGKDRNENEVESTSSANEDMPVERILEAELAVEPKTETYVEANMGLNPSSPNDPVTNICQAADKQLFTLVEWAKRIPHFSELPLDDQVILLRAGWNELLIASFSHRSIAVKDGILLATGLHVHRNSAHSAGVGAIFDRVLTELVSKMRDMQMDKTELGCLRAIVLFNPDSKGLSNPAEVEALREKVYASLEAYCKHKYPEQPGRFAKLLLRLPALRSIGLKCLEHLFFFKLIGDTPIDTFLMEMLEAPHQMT
In short: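 Full-length receptor assay in HEK293T cells transiently cotransfected with pFR-Luc-DR5 reporter, human Nurr1 (pcDNA3.1-hNurr1-NE), human RXR (pSG5-hRXR) and SV40-renilla. Five hours post-transfection, compound was added in Opti-MEM with 0.1% DMSO for 12−14 h, then a dual-luciferase read-out. Firefly/renilla ×1000 gave RLU, expressed as fold over DMSO control. Duplicates, ≥3 independent experiments.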

`Nc1ccc2ccc(Cl)cc2n1` was tested, and the Activity [1] was “inactive”.

`Cc1cc(NC(C)C(C)C)c2cccc(Cl)c2n1` (stereo not drawn) showed an EC50 [2] of 17 µM.

In the case of `CCN(CC)Cc1cccc(Nc2ccnc3cc(Cl)ccc23)c1`, the EC50 [2] is reported as 116 µM.

With `Oc1ccc(Nc2ccnc3cc(Cl)ccc23)cc1` the Activity [3] was “inactive”.

`Nc1ccnc2c(Cl)cccc12` showed an EC50 [2] of 49 µM.

In the case of `Nc1cncc2c(Cl)cccc12`, the Activity [4] is reported as “inactive”.

`CCN(CC)Cc1cc(Nc2cc(C)nc3c(Cl)cccc23)ccc1O` was tested, and the Activity [1] was “inactive”.

For `Cc1cc(N)c2ccc(Cl)cc2n1`, the EC50 [2] was 33 µM.

In the case of `Nc1cnc2cc(Cl)ccc2c1`, the Activity [5] is reported as “inactive”.

Work on `Nc1ccnc2cc(Cl)ccc12` yielded an EC50 [2] of 259 µM.

`CC1CCC(Nc2ccnc3cc(Cl)ccc23)CC1` (stereo not drawn) was tested, and the Activity [3] was “inactive”.

In the case of `CCCCNc1cc(C)nc2c(Cl)cccc12`, the EC50 [2] is reported as 12 µM.

In the case of `Nc1ccnc2c(F)cccc12`, the Activity [5] is reported as “inactive”.

In the case of `Clc1ccc2c(NCc3ccccc3)ccnc2c1`, the Activity [6] is reported as “inactive”.

In the case of `Cc1cc(NC(C)C)c2cccc(Cl)c2n1`, the EC50 [2] is reported as 31 µM.

`Nc1ccc(Cl)c2ncccc12` was tested, and the Activity [1] was “inactive”.

In the case of `Clc1ccc2c(Cl)ccnc2c1`, the Activity [5] is reported as “inactive”.

With `Nc1ccnc2ccccc12` the Activity [5] was “inactive”.

In the case of `O=C(O)CCCNc1ccnc2cc(Cl)ccc12`, the IC50 [7] is reported as 132 µM.

`CC(CCCN(C)C)Nc1cccc2c(Cl)cccc12` (stereo not drawn) was tested, and the Activity [6] was “inactive”.

In the case of `Nc1ccnc2c(C(F)(F)F)cccc12`, the Activity [5] is reported as “inactive”.

For `Nc1ccnc2ccc(Cl)cc12`, the EC50 [2] was 117 µM.

For `Nc1c(Cl)ccc2ncccc12`, the Activity [1] was “inactive”.

In the case of `Cc1cc(N)c2cccc(Cl)c2n1`, the Activity [8] is reported as “Active”.

`O=C(OCC(O)CO)c1ccccc1Nc1ccnc2cc(Cl)ccc12` (stereo not drawn) was tested, and the Activity [6] was “inactive”.

For `Nc1cc(Cl)cc2ncccc12`, the EC50 [2] was 19 µM.

For `Clc1ccc2cccnc2c1`, the IC50 [7] was 89 µM.

With `CCN(CC)CCCC(C)Nc1cc(C)nc2c(Cl)cccc12` (stereo not drawn) the Activity [1] was “inactive”.
